# Assay results of several laboratories.
# Compare with care: the assays were run in different laboratories.
# PKN1: Serine/threonine-protein kinase N1 (PKN1, Homo sapiens, UniProt Q16512)
# PIK3C2G: Phosphatidylinositol 3-kinase C2 domain-containing subunit gamma (PIK3C2G, Homo sapiens, UniProt O75747)
SMILES,target,read-out,mode,method,tested at,endpoint,result
CN(C)C(=O)COC(=O)Cc1ccc(OC(=O)c2ccc(NC(=N)N)cc2)cc1,"Cathepsin L2 (CTSV, Homo sapiens, UniProt O60911)",enzyme activity,inhibitor,,10 µM,inhibition,1%
N#C/C(=C\c1ccc(O)c(O)c1)C(N)=S,PKN1,enzyme activity,inhibitor,,1 µM,activity vs control,69%
CN1CCC(C(c2ccccc2)c2ccccc2)CC1,"Histamine H1 receptor (HRH1, Homo sapiens, UniProt P35367)",binding,,,,koff,0.133 s⁻¹
CN1CC[C@]2(C)c3cc(OC(=O)Nc4ccccc4)ccc3N(C)[C@H]12,"Muscarinic acetylcholine receptor M4 (CHRM4, Homo sapiens, UniProt P08173)",ligand displacement,,radioligand,10 µM,inhibition,0%
COc1ncccc1-c1cnn2ccc(N3CCN(C(=O)OC(C)C)CC3)nc12,PIK3C2G,binding,,competition with immobilised ligand,1 µM,remaining binding,94%
Cc1nn(C)cc1-c1nc2c(N3CCN(Cc4ccc(Cl)cc4)CC3)c(Cl)cnc2[nH]1,"Cyclin-dependent kinase 18 (CDK18, Homo sapiens, UniProt Q07002)",binding,,competition with immobilised ligand,1 µM,remaining binding,100%
COC[C@H]1OC(=O)c2coc3c2[C@@]1(C)C1=C(C3=O)[C@@H]2CCC(=O)[C@@]2(C)C[C@H]1OC(C)=O,PKN1,enzyme activity,inhibitor,,1 µM,activity vs control,111%
CCOC(=O)c1ccc(OC(=O)CCCCCNC(=N)N)cc1,"Matrix metalloproteinase-9 (MMP9, Homo sapiens, UniProt P14780, Q279R)",enzyme activity,inhibitor,,10 µM,inhibition,13%
COc1ccc2c(c1)/C(=C/c1cnc[nH]1)C(=O)N2,PKN1,enzyme activity,inhibitor,,1 µM,activity vs control,55%
Nc1ncc(-c2nc(N3CCOCC3)nc(N3CCOCC3)n2)c(C(F)F)n1,PIK3C2G,binding,,competition with immobilised ligand,10 µM,remaining binding,0.75%
